Experimental data reported in ChEMBL document CHEMBL5107962, “Covalent sortase A inhibitor ML346 prevents Staphylococcus aureus infection of Galleria mellonella” (RSC Med Chem, 2022).
pIC50: −log10 of the molar value. Active and inactive are the calls of the source. The rule behind the calls is not given here.

Columns and labels:
Staphylococcus aureus [1] = assay: Antibiofilm activity against methicillin-resistant Staphylococcus aureus USA300 assessed as reduction in biofilm biomass at 25 to 200 uM incubated for 18 hrs by crystal violet staining based microplate reader analysis; type: functional, organism-based; conditions: dose 25-200 µM
In short: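 S. aureus overnight culture diluted 1:1000 in TSB with inhibitor, grown static at 37 °C for 18 h. Wells rinsed with PBS, fixed with methanol 10 min, stained with 0.1% crystal violet 15 min. Stain dissolved in 33% acetic acid and A600 read. Three independent experiments, mean ± SEM.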

Staphylococcus aureus [2] = assay: Antibacterial activity against Staphylococcus aureus Newman assessed as inhibition of bacterial growth incubated for 16 to 18 hrs; type: functional; conditions: time 16-18 hrs
In short: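 Broth microdilution: S. aureus in TSB, E. coli in LB. Overnight cultures diluted 1:1000, grown at 37 °C to A600 0.6, then diluted 1:400 into two-fold compound dilutions. Incubated 16–18 h at 37 °C without shaking. MIC taken as the lowest concentration with no visible growth. Two independent experiments.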

[3] = Irreversible inhibition of recombinant Streptococcus pyogenes sortase A deltaN81 expressed in Escherichia coli BL21(DE3) cells using Abz-LPATG-Dnp as substrate preincubated for 60 mins followed by substrate addition and measured every 1 min for 15 mins by FRET-based assay
[4] = Selectivity ratio of Kinact for irreversible inhibition of recombinant Staphylococcus aureus sortase A deltaN24 expressed in Escherichia coli BL21(DE3) cells to Kinact for irreversible inhibition of recombinant Streptococcus pyogenes sortase A deltaN81 expressed in Escherichia coli BL21(DE3) cells
Sortase A = Sortase A (Staphylococcus aureus, UniProt Q9S446); assay: Irreversible inhibition of recombinant Staphylococcus aureus sortase A deltaN24 expressed in Escherichia coli BL21(DE3) cells using Abz-LPATG-Dnp as substrate preincubated for 60 mins followed by substrate addition and measured every 1 min for 15 mins by FRET-based assay
In short: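 SaSrtAΔN24 preincubated with compound for 10, 20, 40 or 60 min before FRET IC50 determination with Abz-LPATG-Dnp in Tris pH 7.5, NaCl, CaCl2 buffer.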

[5] = test system: Sortase A (Staphylococcus aureus), Q9S446 [UNDEFINED MUTATION]; assay: Irreversible inhibition of recombinant Staphylococcus aureus sortase A deltaN24 expressed in Escherichia coli BL21(DE3) cells assessed as thermal stabilization by measuring change in melting temperature incubated for 15 mins by Nano DSF assay
In short: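 40 µg SaSrtAΔN24 (wild type or C184A) in 100 µL 50 mM Tris-HCl pH 9.0, 150 mM NaCl, 5 mM CaCl2 incubated with compound for 15 min at room temperature, then centrifuged. Label-free nanoDSF read at 330/350 nm while ramping 30–90 °C at 2 °C per min. Tm taken from the first derivative of the ratio.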

In the case of COc1ccc(/C=C/C=C2C(=O)NC(=O)NC2=O)cc1, the Activity (Staphylococcus aureus [1]) was “Active”, the MIC (Staphylococcus aureus [2]) was greater than 512 µg/mL and the pIC50 [3] was 6.15. The Ratio [4] was 4, the pIC50 (Sortase A) was 6.52 and the ΔTm [5] was 4.1 °C.
